Assay results taken from ChEMBL document CHEMBL4406851, “Design, synthesis and biological evaluation of cinnamic acid derivatives with synergetic neuroprotection and angiogenesis effect” (Eur J Med Chem, 2019).
The source made the active and inactive calls. The rule behind the calls is not given here.

Experiments:
[1] = Inhibition of H2O2-induced apoptosis in human HBMEC2 cells assessed as normal cells at 6.25 uM preincubated for 24 hrs followed by H2O2 addition measured after 4 hrs by Annexin V-FITC/propidium iodide staining based flow cytometry (reference value: 62.1 %); type: functional, HBMEC-2; design: scale not given: the % may be the effect or the level left
Summary of the method: (§1)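 Cells were seeded at 3.5×10^4 cells/mL in 6-well plates at 37 °C, 5% CO2. Compound was added at three concentrations for 24 h, then H2O2 (4.8 mM stock solution) to model and drug wells for 4 h. Cells were collected, washed in cold PBS and resuspended in annexin-binding buffer. Staining was annexin V-FITC 10 min, then PI 5 min, in the dark, followed by flow cytometry with quadrant gating.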

SH-SY5Y [2] = assay: Inhibition of H2O2-induced apoptosis in human SH-SY5Y cells assessed as normal cells at 1.56 uM preincubated for 24 hrs followed by H2O2 addition measured after 4 hrs by Annexin V-FITC/propidium iodide staining based flow cytometry (reference value: 67.2 %); type: functional; design: scale not given: the % may be the effect or the level left; summary of the method: as §1
SH-SY5Y [3] = assay: Inhibition of H2O2-induced apoptosis in human SH-SY5Y cells assessed as necrotic cells at 1.56 uM preincubated for 24 hrs followed by H2O2 addition measured after 4 hrs by Annexin V-FITC/propidium iodide staining based flow cytometry (reference value: 0.9 %); type: functional; design: scale not given: the % may be the effect or the level left; summary of the method: as §1
SH-SY5Y [4] = assay: Inhibition of H2O2-induced apoptosis in human SH-SY5Y cells assessed as necrotic cells at 3.13 uM preincubated for 24 hrs followed by H2O2 addition measured after 4 hrs by Annexin V-FITC/propidium iodide staining based flow cytometry (reference value: 0.9 %); type: functional; design: scale not given: the % may be the effect or the level left; summary of the method: as §1
[5] = Inhibition of H2O2-induced apoptosis in human HBMEC2 cells assessed as necrotic cells at 1.56 uM preincubated for 24 hrs followed by H2O2 addition measured after 4 hrs by Annexin V-FITC/propidium iodide staining based flow cytometry (reference value: 0.4 %); type: functional, HBMEC-2; design: scale not given: the % may be the effect or the level left; summary of the method: as §1
SH-SY5Y [6] = assay: Protection against H2O2-induced mitochondrial dysfunction in human SH-SY5Y cells assessed as recovery of mitochondrial membrane potential at 1.56 to 6.25 uM preincubated for 24 hrs followed by H202 addition measured after 4 hrs by Rh123 staining based inverted light microscopic analysis; type: functional, cell-based
Summary of the method: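 Cells in 96-well plates (3.5×10^4 cells/mL) were grown 24 h. They were pretreated 24 h with compound at three concentrations, then exposed to H2O2 (4.8 mM stock) for 4 h. Medium was removed and Rh123 added for 30 min at 37 °C. Cells were washed twice in cold PBS and examined immediately under an inverted microscope for green fluorescence.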

SH-SY5Y [7] = assay: Protection against H2O2-induced apoptosis in human SH-SY5Y cells assessed as reduction in cell disruption at 1.56 to 6.25 uM preincubated for 24 hrs followed by H2O2 addition measured after 4 hrs by Giemsa staining based inverted phase contrast microscopic analysis; type: functional
Summary of the method: (§2)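 Cells at 3.5×10^4 cells/mL in 24-well plates were pretreated 24 h with compound at three concentrations, then H2O2 (4.8 mM stock) for 4 h. After PBS washes, cells were fixed in 4% paraformaldehyde/70% cold ethanol for 10 min. Staining was 6% Giemsa or DAPI for 5 min in the dark. Random fields were photographed at 200× by microscope, alongside control and model groups.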

[8] = Inhibition of H2O2-induced apoptosis in human HBMEC2 cells assessed as early apoptotic cells at 6.25 uM preincubated for 24 hrs followed by H2O2 addition measured after 4 hrs by Annexin V-FITC/propidium iodide staining based flow cytometry (reference value: 8.1 %); type: functional, HBMEC-2; design: scale not given: the % may be the effect or the level left; summary of the method: as §1
SH-SY5Y [9] = assay: Protection against H2O2-induced apoptosis in human SH-SY5Y cells assessed as increase in cell number preincubated for 24 hrs followed by H2O2 addition measured after 4 hrs by DAPI staining based inverted phase contrast microscopic analysis; type: functional; summary of the method: as §2
Chorioallantoic membrane = assay: Induction of angiogenesis in chicken chorioallantoic membrane assessed as increase in microvessel formation at 1 mg/ml measured after 48 hrs by dissecting microscopic analysis; type: functional, cell membranes; details: Gallus gallus
Summary of the method: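 Fertile eggs were incubated 7 days at 37 °C and 60% humidity. A small window was opened at one end and the membrane was wetted with a drop of sterile saline. Test solution (0.5, 1 or 2 mg/mL) was applied to the allantoic membrane, with PBS for controls. After 48 h the membrane was separated from the shell, then viewed and photographed under a dissecting microscope.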

SH-SY5Y [10] = assay: Neuroprotective activity against H2O2-induced cell damage in human SH-SY5Y cells assessed as increase in cell viability preincubated for 24 hrs followed by H2O2 addition and measured after 4 hrs by MTT assay; type: functional, cell-based
Summary of the method: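 Cells at 3.5×10^4 cells/mL in 96-well plates were grown 24 h (37 °C, 5% CO2). Test agent was added at five concentrations for 24 h, then H2O2 (4.8 mM stock) to model and drug wells. After PBS washes, MTT (5 mg/mL) was added for 4 h, formazan was dissolved in DMSO and OD was read at 550 nm. Proliferation rate = (drug − injury OD)/(control − injury OD). EC50 came from a formula using maximum concentration and summed, maximal and minimal rates.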

HBMEC-2 [11] = assay: Protection against H2O2-induced apoptosis in human HBMEC2 cells assessed as reduction in cell shrinkage at 1.56 to 6.25 uM preincubated for 24 hrs followed by H2O2 addition and measured after 4 hrs by Giemsa staining based inverted phase contrast microscopic analysis; type: functional; summary of the method: as §2
[12] = Inhibition of H2O2-induced apoptosis in human HBMEC2 cells assessed as necrotic cells at 3.13 uM preincubated for 24 hrs followed by H2O2 addition measured after 4 hrs by Annexin V-FITC/propidium iodide staining based flow cytometry (reference value: 0.4 %); type: functional, HBMEC-2; design: scale not given: the % may be the effect or the level left; summary of the method: as §1
[13] = Inhibition of H2O2-induced apoptosis in human HBMEC2 cells assessed as normal cells at 3.13 uM preincubated for 24 hrs followed by H2O2 addition measured after 4 hrs by Annexin V-FITC/propidium iodide staining based flow cytometry (reference value: 62.1 %); type: functional, HBMEC-2; design: scale not given: the % may be the effect or the level left; summary of the method: as §1
HBMEC-2 [14] = assay: Protection against H2O2-induced apoptosis in human HBMEC2 cells assessed as decrease in nuclear fragmentation preincubated for 24 hrs followed by H2O2 addition measured after 4 hrs by DAPI staining based inverted phase contrast microscopic analysis; type: functional, cell-based; summary of the method: as §2
[15] = Inhibition of H2O2-induced apoptosis in human HBMEC2 cells assessed as late apoptotic cells at 6.25 uM preincubated for 24 hrs followed by H2O2 addition measured after 4 hrs by Annexin V-FITC/propidium iodide staining based flow cytometry (reference value: 29.4 %); type: functional, HBMEC-2; design: scale not given: the % may be the effect or the level left; summary of the method: as §1
HBMEC-2 [16] = assay: Protection against H2O2-induced apoptosis in human HBMEC2 cells assessed as increase in cell number preincubated for 24 hrs followed by H2O2 addition measured after 4 hrs by DAPI staining based inverted phase contrast microscopic analysis; type: functional; summary of the method: as §2
Gallus gallus = species on record: Gallus gallus; assay: Induction of angiogenesis in chicken embryo assessed as up regulation of VEGFR2 mRNA expression at 1 mg/ml by RT-PCR analysis; type: functional, organism-based
Summary of the method: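 Total RNA came from chick embryos of the 1 mg/mL CAM group (Trizol extraction) and was reverse-transcribed with M-MLV. SYBR real-time PCR ran 40 cycles of 94 °C 15 s / 60 °C 35 s, then 72 °C 10 min. Expression was quantified relative to controls by the 2^-ΔΔCT method.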

SH-SY5Y [17] = assay: Inhibition of H2O2-induced apoptosis in human SH-SY5Y cells assessed as early apoptotic cells at 3.13 uM preincubated for 24 hrs followed by H2O2 addition measured after 4 hrs by Annexin V-FITC/propidium iodide staining based flow cytometry (reference value: 5.4 %); type: functional; design: scale not given: the % may be the effect or the level left; summary of the method: as §1

SMILES: COc1cc(CNC(=O)/C=C/c2cc(OC)c(OC)cc2OC)ccc1O
- Activity [1]: 81.4%
- Activity (SH-SY5Y [2]): 70.4%
- Activity (SH-SY5Y [3]): 1.4%
- Activity (SH-SY5Y [4]): 0.1%
- Activity [5]: 1%
- Activity (SH-SY5Y [6]): Active
- Activity (SH-SY5Y [7]): Active
- Activity [8]: 8.3%
- Activity (SH-SY5Y [9]): Dose-dependent effect
- Activity (Chorioallantoic membrane): Active
- EC50 (SH-SY5Y [10]): 2410 nM
- Activity (HBMEC-2 [11]): Active
- Activity [12]: 0.1%
- Activity [13]: 80.5%
- Activity (HBMEC-2 [14]): Dose-dependent effect
- Activity [15]: 10.2%
- Activity (HBMEC-2 [16]): Dose-dependent effect
- Activity (Gallus gallus): Active
- Activity (SH-SY5Y [17]): 4.2%
